# Compounds with a hit are over-represented: about 12% of the library has one in this group of screens.
# WT yeast gro inh: growth inhibition of WT yeast, mitochondrial fusion screen | inhibition, % at 10 µM | AID 1362 | mitochondrial fusion phenotypic screen, WT strain | hit rate 2.1% among 190,000; in the data active = inhibition above about 58%; tested in S. cerevisiae
# Diaph inh CS: inhibits diaphorase or chemically oxidizes, flagging diaphorase assay artifacts; diaphorase resazurin-to-resorufin fluorescence, NADH, 16 min; bacterial (C. kluyveri) enzyme, not human; inhibition, % at 20 µM; hit rate 0.69% among 190,000; AID 1217;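 active = primary screen inhibition at 20 µM above a set limit, cut at about 50% in these data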;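 note: plate controls were DMSO with full reaction for no effect and wells lacking NADH for full effect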
#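 Test system: Clostridium kluyveri diaphorase enzyme / Quantity: diaphorase at 0.14 U/mL in enzyme working solution / Incubation: 16-min room-temperature incubation before reading / Benchmarks: NADH-free wells as positive control, DMSO-only neutral wells / Signal: resorufin fluorescence 544/590 nm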
# Diaph act CS: counter-screen for diaphorase-based assays: diaphorase activators and chemical reducers; Diaphorase/resazurin coupled assay, resorufin fluorescence, 16 min; stronger effect = higher value; 1 = vehicle wells, 0 = NADH-free wells; activation factor at 20 µM; hit rate 0.005% among 190,000; AID 1229;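 active = diaphorase activity raised at least twofold by the compound at 20 µM; inactive = activation factor below 2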
#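 Material: Purified diaphorase enzyme from Clostridium kluyveri | Buffer or medium: 50 mM HEPES pH 7.4 with 4.542 mM MgCl2, 0.005% Tween 20 | Times: 16 min enzyme reaction, ambient temperature | Signal: Red resorufin fluorescence at 544/590 nm excitation/emission | Measure: Increased resorufin signal from activators or reducing compounds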
# Lmaj promast: inhibitors of Leishmania major promastigote growth; Leishmania major promastigotes, resazurin fluorescence viability; inhibition, % at 10 µM; hit rate 9% among 200,000; in the data active = inhibition above about 50%;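 note: promastigotes grown with compound for 44 hours at 28 °C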
# KCC2 mod: KCC2 (human) Cl- transport modulation; AID 1456; KCC2 cells, thallium flux FluoZin-2 fluorescence; hit rate 2.2% among 190,000; B-score of Tl+ flux slope (higher = more flux/activation; lower = inhibition) at 10 µM;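 active = thallium flux slope and its plate-corrected score both differing from the plate sample mean at a set confidence after two filtering rounds, in either direction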;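 note: slope of fluorescence scaled to starting intensity during 10 to 20 s after thallium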
# ROMK primary: modulates human ROMK potassium channel activity. P48048. hit rate 2% among 130,000. Tet-inducible ROMK, thallium flux fluorescence; actives lie on both sides. AID 1918. B-score at 10 µM;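 active = signal ratio slope over the read window, or its plate-corrected B-score, at least 3 SD from the plate mean, either direction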;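 note: B-score of the F/F0 ratio slope over 7 to 12 s after thallium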
# * hit, by the source's call; i = inactive; . = no result given.
SMILES,WT yeast gro inh,Diaph inh CS,Diaph act CS,Lmaj promast,KCC2 mod,ROMK primary
Cc1ccccc1Cn1nc(C)c(NC(=O)c2noc3c2CC(C(C)(C)C)CC3)c1C (configuration not stated),18.1,24.5,0.8,42.2,.,-0.369
CC(O)C(=O)N/N=C/c1ccccc1C(=O)O (configuration not stated),-4.5,11.1,0.9,-7.3,1.38,0.503
CCOc1ccc(OCCOCCN2CCc3ccccc3C2)cc1,-3.7,6.5,0.9,91.0*,-0.129,.
CCC(C)NC(=O)C1CCCCN1S(=O)(=O)c1ccc(F)cc1 (configuration not stated),-1.8,14.8,0.9,-4.5,.,-0.426
O=C(NC1CCCCC1)Sc1ccc(Cl)cc1,5.6,-0.5,1,63.5*,.,-4.71*
COc1ccc(CCn2c(N)c(S(=O)(=O)c3cccs3)c3nc4ccccc4nc32)cc1OC,0.5,21.3,0.8,29.4,-0.284,.
COc1cc(/C=N/O)cc(Br)c1OC,-7.2,11.9,0.9,-1.2,-0.0931,.
COc1ccc(CNCCC(c2ccccc2)C2CCOC(C)(C)C2)cc1 (configuration not stated),14.5,-0.1,1,90.5*,-1.33,-0.693
CCN(CC)C(=O)c1ccc(/C=C/c2c[nH]c3ccccc23)[n+](C)c1,-9.8,-2.6,1,2.8,i,.
O=c1c2c(nc3cc(-c4ccc(Br)cc4)[nH]n13)CCCC2,2.1,.,.,66.6*,0.00319,0.0896
CN(C)CCNC(=O)c1cc2c(s1)-c1ccccc1OC2,-1.0,-10.6,1.1,91.3*,0.296,.
COc1ccc(N2CCN(C(CNC(=O)C(=O)NCCc3c[nH]c4ccccc34)c3ccco3)CC2)cc1 (configuration not stated),12.9,15.3,0.8,65.5*,0.211,-0.00821
CC1CC(OCC(O)C[N+]2(C)CCOCC2)CC(C)(C)C1 (configuration not stated),-2.2,5.1,0.9,-7.1,-0.317,1.14
COc1ccc(-n2ncc(C(=O)N3CCN(c4ccc(F)cc4)CC3)c2C)cc1,.,.,.,.,-3.28,0.725
O=C(CNC1CCCCCC1)Nc1ccccc1N1CCCCC1,-16.2,21.2,0.8,10.8,-0.07,.
O=c1c(Cl)c(Cl)cnn1Cc1nnc(-c2ccccc2Br)o1,41.3,-1.7,1,99.5*,-1.42,-0.196
Fc1ccccc1-c1ccc(/C=N/Nc2nc3ccccc3[nH]2)o1,85.0,2.7,1,97.1*,-0.206,-0.238
CCn1c(SCC(=O)NC2CCS(=O)(=O)C2)nnc1-c1ccccc1 (configuration not stated),10.9,9.1,0.9,-2.0,0.00829,0.49
COc1cccc(/C=N/n2nnnc2N)c1,.,.,.,.,0.548,-0.119
C=CCOC(=O)C1=C(C)NC(=O)NC1c1ccc(OC(=O)c2ccco2)c(OC)c1 (configuration not stated),2.1,10.6,0.9,9.3,-3.27*,-0.804
CC(=O)Nc1cc(C(F)(F)F)ccc1Oc1cccc(Br)c1,7.5,4.7,1,34.1,-0.325,-0.0235
Cc1csc(NC(=O)CSc2nnc(Cc3cccn3C)n2CCc2ccccc2)n1,7.5,18.5,0.8,51.2*,0.0346,.
COc1ccc(CN(C)C2CCCCC2)cc1,12.2,-18.6,1.2,87.1*,-0.346,.
O=C(Nc1ccc(S(=O)(=O)N2CCOCC2)cc1)c1ccc(CN2CCc3ccccc3C2)cc1,-16.2,13.2,0.9,90.6*,0.339,.
COc1ccc(-c2cc(-c3ccc(OC)c(OC)c3)n[nH]2)c(O)c1,55.2,-0.8,1,98.8*,0.0314,0.0585
SMILES,WT yeast gro inh,Diaph inh CS,Diaph act CS,Lmaj promast,KCC2 mod,ROMK primary
COc1ccc(NC(=O)Cn2cccc2)c(OC)c1,-9.9,74.4*,0.3,-5.3,0.848,0.648
CCOC(=O)CC(NC(=O)c1cccc2c1C(=O)N(Cc1cccnc1)C2)c1ccc(OCC)c(OC)c1 (configuration not stated),10.9,9.5,0.9,1.0,-0.101,0.6
COc1cc(C(=O)NC2CCCCC2)ccc1OCc1ccc(Cl)cc1Cl,10.4,-2.7,1,73.6*,0,.
COc1ccc2c(C)nc(Nc3nc(C)c(C)c(=O)[nH]3)nc2c1,62.4*,5.9,0.9,100.3*,0.0754,.
CCc1ccc(NC(=O)C(C)OC(=O)c2cccc(S(=O)(=O)N3CCc4ccccc4C3)c2)cc1 (configuration not stated),0.1,10.4,0.9,88.9*,-0.226,.
COc1ccc(C(=O)COC(=O)c2ccc(NC(C)=O)cc2)cc1[N+](=O)[O-],-5.7,20.3,0.8,-5.8,-0.222,.
Cc1ccc(CNC(=O)c2sccc2-n2cccc2)cc1,5.4,13.3,0.9,2.2,6.92*,.
